# Sampled rows, rich in hits. Any-hit rate of the full collection: about 1.3%.
# Diaphorase act: counter-screen for diaphorase-based assays: diaphorase activators and chemical reducers. AID 1229. actives 0.005% (n = 190,000). Diaphorase/resazurin coupled assay, resorufin fluorescence, 16 min; hits give high values; 1 = vehicle wells, 0 = NADH-free wells. activation factor at 20 µM;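 active = diaphorase activity raised at least twofold by the compound at 20 µM; inactive = activation factor below 2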
#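 Test system: Clostridium kluyveri diaphorase, purified enzyme. Buffer or medium: 50 mM HEPES pH 7.4 buffer plus MgCl2 and Tween 20. Also added: 0.114 mM NADH and 0.1 mM resazurin, final amounts. Dosing: compound 20 µM once, DMSO 1%. Schedule: 16 min enzyme reaction, ambient temperature. Detection: fluorescence of resorufin, 544 nm excitation, 590 nm emission.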
# HKDC1 inhibitor: HKDC1 (human) hexokinase inhibition. Q2TB90. recombinant HKDC1, G6PDH/diaphorase resazurin coupled fluorescence. inhibition, % at 20 µM. actives 0.16% (n = 340,000);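 active = inhibition above about 35% when tested at 20 µM, limit read from the data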;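 also: plate controls were DMSO wells with enzyme for no effect and DMSO wells lacking enzyme for full effect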
# Target sequence (Q2TB90 whole entry, looked up): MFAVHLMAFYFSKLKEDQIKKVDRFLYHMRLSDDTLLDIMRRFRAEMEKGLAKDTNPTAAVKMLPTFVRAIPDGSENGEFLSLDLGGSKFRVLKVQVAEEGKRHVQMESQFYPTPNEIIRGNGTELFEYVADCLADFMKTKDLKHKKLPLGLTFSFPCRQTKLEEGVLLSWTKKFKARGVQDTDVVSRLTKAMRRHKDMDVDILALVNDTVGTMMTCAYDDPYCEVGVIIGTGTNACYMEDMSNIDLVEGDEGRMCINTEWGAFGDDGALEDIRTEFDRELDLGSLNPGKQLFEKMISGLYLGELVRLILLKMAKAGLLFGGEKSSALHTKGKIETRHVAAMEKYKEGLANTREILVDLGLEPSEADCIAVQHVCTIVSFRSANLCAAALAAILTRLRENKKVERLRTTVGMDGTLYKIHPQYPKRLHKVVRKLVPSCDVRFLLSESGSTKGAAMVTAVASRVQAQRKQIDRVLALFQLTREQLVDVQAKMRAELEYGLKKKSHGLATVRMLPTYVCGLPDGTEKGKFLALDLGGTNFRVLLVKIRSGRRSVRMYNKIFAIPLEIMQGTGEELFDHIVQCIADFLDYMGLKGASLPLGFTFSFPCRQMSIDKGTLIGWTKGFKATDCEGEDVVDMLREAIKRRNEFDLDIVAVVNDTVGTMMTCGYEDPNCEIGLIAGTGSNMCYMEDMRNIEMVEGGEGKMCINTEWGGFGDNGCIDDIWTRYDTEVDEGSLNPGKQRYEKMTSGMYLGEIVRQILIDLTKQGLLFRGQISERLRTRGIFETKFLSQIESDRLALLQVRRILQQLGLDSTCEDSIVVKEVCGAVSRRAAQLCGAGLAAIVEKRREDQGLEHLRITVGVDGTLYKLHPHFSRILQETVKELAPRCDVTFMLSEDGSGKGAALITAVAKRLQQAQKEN
#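 Assay system – recombinant HKDC1 (HK5) hexokinase enzyme, produced in-house · Input – HKDC1 at 5 µg/mL · Reagent – glucose plus 1 mM ATP as hexokinase substrates · Timing – 90 min reaction incubation at room temperature, dark · Measured by – G6PDH/diaphorase-coupled fluorescence, 1 mM NADP, 100 µM resazurin, 525/613 nm · Benchmarks – DMSO-enzyme wells negative, buffer-substituted wells positive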
# Tb hexokinase: T. brucei hexokinase 1 inhibition; recombinant TbHK1, G6PDH-coupled NADH A340; inhibition, % at 10 µM; actives 0.11% (n = 220,000); AID 1430;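 active = inhibition of 50% or more in the single-dose primary screen; inactive = inhibition below 50%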
# PfGluPho inh: PfG6PD (Plasmodium falciparum) enzyme inhibition; AID 504690; actives 0.78% (n = 350,000); inhibition, % at 20 µM; PfGluPho enzyme, NADPH resazurin-diaphorase fluorescence;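 active = inhibition reaching at least a set limit at 20 µM in the primary screen, cut at about 59% in these data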;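 also: 0% = DMSO wells with substrate and 100% = DMSO wells lacking glucose-6-phosphate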
# Diaph inh CS: counter-screen for diaphorase-based assays: diaphorase inhibitors and chemical oxidizers; diaphorase resazurin-to-resorufin fluorescence, NADH, 16 min; bacterial (C. kluyveri) enzyme, not human; inhibition, % at 20 µM; actives 0.69% (n = 190,000); AID 1217;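 active = primary screen inhibition at 20 µM above a set limit, cut at about 50% in these data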;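 also: plate controls were DMSO with full reaction for no effect and wells lacking NADH for full effect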
#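 Assay system: diaphorase enzyme from Clostridium kluyveri; Input: enzyme working solution with 0.14 U/mL diaphorase; Timing: 16 min at room temperature; Technique: resorufin fluorescence, excitation 544 nm, emission 590 nm; Benchmarks: positive control minus NADH, DMSO neutral control.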
# G6PDH CS: counter-screen for G6PDH assay hits: L. mesenteroides G6PDH inhibition; Purified L. mesenteroides G6PDH, diaphorase/resazurin coupled fluorescence, 45 min; inhibition, % at 5 µM; actives 0.12% (n = 200,000); AID 1020; in the data active = inhibition above about 50%
# HKDC1 act conf2: confirmation of human HKDC1 activators | actives 14% (n = 740) | recombinant HKDC1, G6PDH/diaphorase resazurin fluorescence; hits give low values | shares compounds with HKDC1 inhibitor | AID 504708 | inhibition, % at 20 µM;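 active = inhibition at or below a set negative limit, negative inhibition meaning the enzyme was activated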
# PfG6PD confirm: PfG6PD inhibition, single-dose confirmed. shares compounds with PfGluPho inh. recombinant PfGluPho, NADPH-diaphorase-resazurin fluorescence. AID 504753. actives 34% (n = 2,400). inhibition, % at 20 µM;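 active = inhibition of at least 50% at 20 µM in any single replicate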;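 also: 0% = DMSO with substrate and 100% = DMSO lacking glucose-6-phosphate substrate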
# Diaphorase 10uM: diaphorase inhibition or oxidation at 10 uM NADPH; actives 39% (n = 820); shares compounds with PfGluPho inh; diaphorase-coupled resazurin reduction, fluorescence, NADPH 10 uM; inhibition, % at 20 µM;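 active = average inhibition reaching 50% or more with the compound at 20 µM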;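 also: resorufin red fluorescence formed as diaphorase reduces resazurin using NADPH; 0% = DMSO with enzyme and 100% = DMSO without enzyme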
# Diaphorase 30uM: inhibits diaphorase or oxidizes, flagging false PfG6PD hits | actives 29% (n = 820) | inhibition, % at 20 µM | Diaphorase/resazurin coupled assay, resorufin fluorescence, 30 uM NADPH | shares compounds with PfGluPho inh;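 active = inhibition averaging 50% or more, tested at 20 µM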;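 also: 0% = DMSO with enzyme and 100% = DMSO wells lacking diaphorase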
# Active calls of the source: *; · = no result given; ! = a repeat was not active.
SMILES,Diaphorase act,HKDC1 inhibitor,Tb hexokinase,PfGluPho inh,Diaph inh CS,G6PDH CS,HKDC1 act conf2,PfG6PD confirm,others
CC1CCN(S(=O)(=O)c2nnc(NC(=O)c3cccc(Cl)c3)s2)CC1,·,7,·,86*,·,·,·,42,
COc1cnn(-c2ccccc2)c(=O)c1SCc1ccc(Cl)cc1Cl,0.7,10,-8,66*,29,-3,·,-3,
CS(=O)(=O)c1cccc(C(=O)Nc2cccc(S(=O)(=O)N3CCCC3)c2)c1,·,-6,·,14,·,·,·,·,
COC(=O)C[C@H]1C[C@H]2c3cc(NC(=O)Cc4ccncc4)ccc3O[C@H]2[C@@H](CO)O1,·,·,·,-1,·,·,·,·,
COC1=C(Br)C(=O)c2ncccc2C1=O,·,56*,·,112*,·,·,65,91*,Diaphorase 10uM=73*;Diaphorase 30uM=75*
CCc1nc(Nc2ccncc2)c2oc3ccccc3c2n1,0.9,-5,-69,13,12,-3,·,·,
COC(=O)c1ccc(NCc2c(O)ccc(O)c2Br)cc1Cl,·,45*,·,104*,·,·,21,39,
NC(=O)C1CCN(C2=C(Cl)C(=O)c3ccccc3C2=O)CC1,0.9,47*,-7,74*,5,60*,73,43,
NC(=NCc1ccc2c(c1)OCO2)NC(=O)c1ccccc1,0.9,29,1,32,10,5,17,·,
COc1ccc(C)cc1Nc1n[n+](-c2ccccc2)c(-c2cc(OC)c(OC)cc2Br)s1,·,5,·,11,·,·,·,·,
COC(=O)Cn1cc(/C=N/NC(=O)c2ccc(C#N)cc2F)c2ccccc21,0.9,-7,-38,3,11,7,·,·,
O=C1C=C(N(CCO)Cc2ccccc2)c2ccccc2C1=O,0.8,35*,-8,71*,21,54*,29,46,
Cc1ccc(C(=O)NCc2ccccn2)cc1Cl,1,-11,1,25,3,20,·,·,
CCOC(=O)C1CCN(C(=O)Nc2ccc3nc(-c4ccco4)c(-c4ccco4)nc3c2)CC1,0.5,43*,0,71*,52*,1,0,3,
CC(C)c1ccc(S(=O)(=O)/N=C2/C=C(Sc3ncn[nH]3)C(=O)c3ccccc32)cc1,0.8,64*,4,104*,24,22,61,·,
O=C1NCCN(CC2CCN(CCc3ccc(Cl)c(Cl)c3)CC2)C1=O,·,0,·,-2,·,·,·,·,
Cc1cc(C(=O)O)ccc1-n1c(C)cc(/C=C(/C#N)C(=O)Nc2ccccc2)c1C,0.9,-4,-24,8,8,0,·,·,
Cc1[nH]c2ccccc2c1C1=CC(=O)C=CC1=O,·,58*,·,129*,·,·,53,114*,Diaphorase 10uM=93*;Diaphorase 30uM=53*
O=Nc1c(O)ccc2cc(S(=O)(=O)O)ccc12,·,34,·,102*,·,·,15,90*,Diaphorase 10uM=76*;Diaphorase 30uM=73*
O=S(=O)(O)c1ccc(Cl)c(Cl)c1,·,-2,·,-10,·,·,·,·,
CCOC(=O)N1CCN(c2c(N3CCN(c4ccccc4F)CC3)c(=O)c2=O)CC1,·,-1,-25,-12,·,·,·,·,
O=C(CSc1nc2[nH]ncc2c(=O)[nH]1)Nc1ccc(Cl)cc1,·,-3,·,-17,·,·,·,·,
Clc1ccc(N=c2ssnc2Cl)nc1,·,-194,9,87*,·,14,-80*,52*,Diaphorase 10uM=-22;Diaphorase 30uM=-18
O=C(Nc1ccc(N2CCN(C(=O)c3ccccc3)CC2)c(Cl)c1)c1ccco1,0.9,0,6,-20,7,11,·,·,
Cc1ccc(S(=O)(=O)/N=C2/C=C(Sc3ncn[nH]3)C(=O)c3ccccc32)cc1,0.6,69*,35,120*,36,40,63,103*,Diaphorase 10uM=89*;Diaphorase 30uM=93*
SMILES,Diaphorase act,HKDC1 inhibitor,Tb hexokinase,PfGluPho inh,Diaph inh CS,G6PDH CS,HKDC1 act conf2,PfG6PD confirm,others
CCOc1ccc(C(=O)/C=C/c2cn(CN3CCN(C)CC3)c3ccccc23)cc1,0.8,2,-9,62*,17,-5,·,-21,
O=[N+]([O-])c1ccc(/C=C/c2ccncc2)cc1,·,-9,-58,21,·,·,·,·,
COC(=O)c1ccccc1NC1=C/C(=N\S(=O)(=O)c2ccc(C(=O)O)cc2)c2ccccc2C1=O,·,82*,·,96*,·,·,86,86*,Diaphorase 10uM=64*;Diaphorase 30uM=64*
CC1(OC(=O)CCc2ccccc2)C(=O)C=C2C=C(c3ccc(C#N)cc3)N(Cc3ccco3)C=C2C1=O (stereo not given),·,19,-21,37,·,·,·,·,
CC1(OC(=O)CCc2ccccc2)C(=O)C=C2C=C(c3ccc(C#N)cc3)N(Cc3ccccc3)C=C2C1=O (stereo not given),·,36*,-20,84*,·,·,-9,36,
CCn1ncc2c(OCc3ccc(C#N)cc3)cc(C)nc21,0.9,2,2,68*,14,4,·,22,
COc1ccc(CC2(c3ccccc3)NC(=O)NC2=O)cc1 (stereo not given),·,-4,·,15,·,·,·,·,
COC(=O)CCC(=O)OC1(C)C(=O)C2=CN(Cc3ccccc3)C(c3ccc(OC)cc3)=CC2=C(Br)C1=O (stereo not given),·,43*,·,78*,·,·,13,47,
CC1=C/C(=N\OS(=O)(=O)c2ccccc2)C(C)=CC1=O,0,18,7,111*,100*,4,·,105*,Diaphorase 10uM=98*;Diaphorase 30uM=103*
O=C1CCSc2c1ccc1ccccc21,·,2,·,11,·,·,·,·,
C[c-]1[c-](C)[c-](C)[c-](C)[c-]1C.[Fe].c1cc2nccc(N3CCCC3)[c-]2c1 (stereo not given),·,49*!,-26,85*,·,·,-2,66*!,Diaphorase 10uM=15;Diaphorase 30uM=11
COc1ccc(N2CCN(C(=O)c3ccc(CNS(=O)(=O)c4cccc(OC)c4)cc3)CC2)cc1,·,0,·,2,·,·,·,·,
NC(=O)C1CCN(C2=C(NS(=O)(=O)c3ccccc3)C(=O)c3ccccc3C2=O)CC1,·,15,-15,-4,·,·,·,·,
O=C1C(SCCO)=C(SCCO)C(=O)c2ccccc21,·,72*,·,119*,·,·,84,107*,Diaphorase 10uM=87*;Diaphorase 30uM=84*
CCCCCSc1nncc(=O)[nH]1,0.9,-2,9,-14,10,-3,·,·,
O=C(O)c1c(NC(=O)c2cccc3ccccc23)sc2c1CCC2,0.9,11,-5,10,8,7,·,·,
COc1cccc(NC(=O)Cn2c(CCC(=O)O)ccc2-c2ccc(C)cc2)c1,0.9,-1,-8,-4,6,-1,·,·,
CCOc1ccc2c(ccc(/C=C/c3cc(C)c4cccnc4c3O)[n+]2C)c1,·,46*,·,92*,·,·,8,40,
COc1cc2c(cc1OC)C(c1cc(Br)ccc1F)N(C(=O)CCl)CC2 (stereo not given),·,38*,·,7,·,·,19,·,

# Source: PubChem (several laboratories)
